Consider 10 molecules from ChEMBL document CHEMBL1121610, “Plant antitumor agents. 18. Synthesis and biological activity of camptothecin analogues” (J Med Chem, 1980).

Data set [1] can be described thus: Therapeutic index was measured on P-388 leukemia cells. The following applies: mouse, read-out: Therapeutic index. The essentials:
(§1)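 In vivo P-388 lymphocytic leukemia (PS) assay run by National Cancer Institute contractors under standard protocols. Compounds were dosed over a range in mg/kg, and activity is reported as % T/C (treated vs control). The optimal dose and the lowest toxic dose were taken from the dose series, and a therapeutic index was tabulated from them.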

Data set [2] has as its system Mus musculus. In words: Optimal activity expressed as percentage treated to that of control was measured in vivo against P-388 leukemia cells. The data set is classed as functional. The essentials:
as §1

The test system of data set [3] is P388. In words: Antileukemic activity against P-388 leukemia cells was measured at given dose range. The format is functional, Mus musculus. The essentials:
as §1

Data set [4] is described as follows: In vitro cytotoxicity of compound was tested against 9KB cells. The format is functional. The following applies: Homo sapiens, read-out: ED50 (the source's name). The essentials:
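Cytotoxicity against KB (9KB) cells was run in vitro at Research Triangle Institute under standard protocols. Potency is expressed as ED50 in μg/mL.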

Data set [5] relates to P388. In words: This is the dose at which optimal activity was observed against P-388 leukemia cells. The format is functional, Mus musculus. The procedure, abridged: as §1
Data set [6] relates to P388. In words: Lowest toxicity was observed at this dose against P-388 leukemia cells. The format is functional, Mus musculus. The procedure, abridged:
as §1

Data set [7] in a line: Therapeutic index was measured on P-388 leukemia cells against P-388 leukemia cells. The format is organism-based. The following applies: mouse, read-out: Therapeutic index. The essentials: as §1
Data set [8] can be described thus: Therapeutic index was measured on P-388 leukemia cells. The note with it: mouse, read-out: Therapeutic index. The procedure, abridged: as §1
Data set [9] has as its system Mus musculus. Description: Optimal activity expressed as percentage treated to that of control was measured in vivo against P-388 leukemia cells; NA means inactive. The format is functional, organism-based. The procedure, abridged:
as §1

Structures are written as SMILES. In brackets after ≈: the same amount, converted by molar mass. Activity calls are given as the source filed them. The rule behind the calls is not given here.

Regarding `CC[C@@]1(O)C(=O)OCc2c1cc1n(c2=O)Cc2cc3cc(OC)ccc3nc2-1`, the selectivity ratio in data set [1] was 1. Moreover, the T/C in [2] is given as 145%. Besides, in data set [3], the Dose range amounted to 4 mg/kg. Besides, the EC50 in data set [4] was determined as 0.02 µg/mL (≈ 0.0529 µM). The results for the Dose in [5] and in data set [6] were 0.5 mg/kg and 1 mg/kg, respectively.
Consider `CCC1(O)C(=O)OCc2c1cc1n(c2=O)Cc2cc3ccccc3nc2-1` (stereo unspecified), for which, in data set [1], the selectivity ratio turned out to be 8. This molecule registered a T/C in data set [2] of 222%. This molecule registered a Dose range in [3] of 16 mg/kg. For the same molecule, the EC50 in [4] was 0.1 µg/mL (≈ 0.287 µM). Moreover, the Dose turned out to be 8 mg/kg in [5] and 16 mg/kg in data set [6].
As for `CC[C@@]1(O)C(=O)OCc2c1cc1n(c2=O)Cc2cc3cc(O)ccc3nc2-1` [HYDROXYCAMPTOTHECIN], in [1], the selectivity ratio was found to be 8. Also, the T/C in [2] was determined as 314%. In addition, in data set [3], the Dose range worked out at 8 mg/kg. In addition, the EC50 in data set [4] amounted to 0.02 µg/mL (≈ 0.0549 µM). Also, the Dose in data set [5] turned out to be 4 mg/kg; in data set [6] it was 8 mg/kg.
With `CCCC1(O)C(=O)OCc2c1cc1n(c2=O)Cc2cc3cccnc3nc2-1` (stereo unspecified), the selectivity ratio in data set [7] was 2. The molecule also yielded a T/C in [2] of 175%. The molecule further yielded a Dose range in data set [3] of 32 mg/kg. Moreover, in data set [5], the Dose amounted to 32 mg/kg.
As to `CCN(CC)CCOc1ccc2nc3c(cc2c1)Cn1c-3cc2c(c1=O)COC(=O)[C@]2(O)CC.Cl`, in [7], the selectivity ratio is 16. The molecule further displayed a T/C in [2] of 234%. This molecule had a Dose range in [3] of 32 mg/kg. Also, in data set [4], the EC50 was greater than 1 µg/mL. The Dose in [5] was 32 mg/kg.
With `COCCC1(O)C(=O)OCc2c1cc1n(c2=O)Cc2cc3ccccc3nc2-1` (stereo unspecified), the selectivity ratio in data set [1] was 2. In [2], this molecule gave a T/C of 160%. Also, in [3], the Dose range worked out at 8 mg/kg. Besides, in data set [4], the EC50 was determined as 0.2 µg/mL (≈ 0.529 µM). Further, the Dose in data set [5] worked out at 4 mg/kg; in [6], 8 mg/kg.
On to `CC[C@@](O)(C(=O)[O-])c1cc2n(c(=O)c1CO)Cc1cc3ccccc3nc1-2.[Na+]`, for which the selectivity ratio in data set [1] amounted to 4. Also, the T/C in [2] is 212%. In data set [3], this molecule showed a Dose range of 8 mg/kg. Also, the Dose came to 40 mg/kg in data set [5] and 80 mg/kg in data set [6].
For `CC[C@@]1(O)C(=O)OCc2c1cc1n(c2=O)Cc2cc3ccccc3nc2-1` [CAMPTOTHECIN], the T/C in [2] stood at 197%. Further, the Dose range in data set [3] was determined as 8 mg/kg. In addition, the figures for the Dose in data set [5] and in data set [6] were 4 mg/kg and 8 mg/kg, respectively. In addition, the selectivity ratio in [8] stood at 8.
On to `CCC1(O)C(=O)OCc2c1cc1n(c2=O)Cc2cc3cc4ccccc4cc3nc2-1` (stereo unspecified), for which the selectivity ratio in data set [7] came to 4. Further, the T/C in data set [2] stood at 198%. The Dose range in [3] was found to be 32 mg/kg. In data set [4], the EC50 was found to be 0.2 µg/mL (≈ 0.502 µM). Moreover, the Dose in data set [5] came to 16 mg/kg.
For the molecule `CC[C@@]1(O)C(=O)OCc2c1cc1n(c2=O)Cc2cc3cc(OCC(=O)[O-])ccc3nc2-1.[Na+]`, the T/C entry in [9] is “inactive”. Moreover, in [3], the Dose range was 32 mg/kg. Moreover, in data set [4], the EC50 is greater than 1 µg/mL.

The T/C is the ratio of treated to control.
